{"data": "Measured values pooled from the literature", "target": "Vascular endothelial growth factor receptor 3 (FLT4, Homo sapiens, UniProt P35916)"}
{"SMILES": "COc1ccc2oc(-c3ccc4nc(N)oc4c3)c/c(=N\\c3ccccc3NC(=O)CCN)c2c1", "read-out": "binding", "tested at": "1 µM", "quantity": "remaining binding", "result": "105%"}
{"SMILES": "C=CC(=O)N1CCC([C@@H]2CCNc3c(C(N)=O)c(-c4ccc(Oc5ccccc5)cc4)nn32)CC1", "read-out": "cell-free assay", "tested at": "1 µM", "quantity": "inhibition", "result": "12%"}
{"SMILES": "COc1ccc2[nH]c3c4[nH]c5ccc(OC)cc5c4c4c(c3c2c1)C(=O)NC4=O", "read-out": "binding", "method": "competition with immobilised ligand", "tested at": "1 µM", "quantity": "remaining binding", "result": "71%"}
{"SMILES": "O=C1C=C(Nc2ccc(OCc3cn(Cc4ccc(Br)cc4)nn3)cc2)C(=O)c2ccccc21", "read-out": "enzyme activity", "action": "inhibitor", "method": "radiometric", "tested at": "10 µM", "quantity": "inhibition", "result": "26%"}
{"SMILES": "CN1CCN(C(=O)c2ccc(NC(=O)Nc3ccc(N(C)c4ccnc(Nc5ccc(CS(C)(=O)=O)cc5)n4)cc3)cc2)CC1", "read-out": "binding", "method": "competition with immobilised ligand", "tested at": "1 µM", "quantity": "remaining binding", "result": "2%"}
{"SMILES": "CCCCC(=O)Nc1ccc(-c2ccc3ncn(CCC)c(=O)c3c2)cn1", "read-out": "binding", "method": "competition with immobilised ligand", "tested at": "0.5 µM", "quantity": "remaining binding", "result": "100%"}
{"SMILES": "CC#CC(=O)N1CCC[C@H]1c1nc(-c2ccc(C(=O)Nc3ccccn3)cc2)c2c(N)nccn12", "read-out": "enzyme activity", "action": "inhibitor", "tested at": "1 µM", "quantity": "inhibition", "result": "0%"}
{"SMILES": "C1=C/COCc2cc(ccc2OCCN2CCCC2)Nc2nccc(n2)-c2cccc(c2)COC/1", "read-out": "binding", "tested at": "0.1 µM", "quantity": "remaining binding", "result": "69%"}
